Measured values from ChEMBL document CHEMBL3779798, “Novel seleno- and thio-urea derivatives with potent in vitro activities against several cancer cell lines” (Eur J Med Chem, 2016).

How the values were obtained:
Type in all cases: functional, cell-based
A549 [1] = experiment: Anticancer activity against human A549 cells assessed as inhibition of cell growth after 24 hrs by MTT assay; conditions: A549, 24 h
In short: (§1)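 MTT assay at 3,000 cells/well. Cells treated with DMSO or seven concentrations from 0.5 to 50 µM for 24, 48 or 72 h. MTT added 3 h before the end point; formazan dissolved in DMSO and read at 570 and 630 nm. IC50 is the concentration giving 50% growth inhibition. Media: PANC-1, BxPC3 and 1205Lu in DMEM; DU145 and A549 in RPMI 1640; HT29, HCT116 and RKO in McCoy's 5A, all with 10% FBS and pen/strep, at 37 °C and 5% CO2.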

[2] = Anticancer activity against human BxPC3 cells assessed as inhibition of cell growth after 48 hrs by MTT assay; conditions: BXPC-3, 48 h; in short: as §1
[3] = Anticancer activity against human PANC1 cells assessed as inhibition of cell growth after 72 hrs by MTT assay; conditions: PANC-1, 72 h; in short: as §1
[4] = Anticancer activity against human 1205 Lu cells assessed as inhibition of cell growth after 48 hrs by MTT assay; in short: as §1
[5] = Anticancer activity against human HCT116 cells assessed as inhibition of cell growth after 48 hrs by MTT assay; conditions: HCT-116, 48 h; in short: as §1
[6] = Anticancer activity against human DU145 cells assessed as inhibition of cell growth after 72 hrs by MTT assay; conditions: DU-145, 72 h; in short: as §1
A549 [7] = experiment: Anticancer activity against human A549 cells assessed as inhibition of cell growth after 48 hrs by MTT assay; conditions: A549, 48 h; in short: as §1
[8] = Anticancer activity against human PANC1 cells assessed as inhibition of cell growth after 48 hrs by MTT assay; conditions: PANC-1, 48 h; in short: as §1
[9] = Anticancer activity against human PANC1 cells assessed as inhibition of cell growth after 24 hrs by MTT assay; conditions: PANC-1, 24 h; in short: as §1
[10] = Anticancer activity against human HCT116 cells assessed as inhibition of cell growth after 24 hrs by MTT assay; conditions: HCT-116, 24 h; in short: as §1
[11] = Anticancer activity against human HCT116 cells assessed as inhibition of cell growth after 72 hrs by MTT assay; conditions: HCT-116, 72 h; in short: as §1
[12] = Anticancer activity against human BxPC3 cells assessed as inhibition of cell growth after 72 hrs by MTT assay; conditions: BXPC-3, 72 h; in short: as §1
A549 [13] = experiment: Anticancer activity against human A549 cells assessed as inhibition of cell growth after 72 hrs by MTT assay; conditions: A549, 72 h; in short: as §1
[14] = Anticancer activity against human DU145 cells assessed as inhibition of cell growth after 48 hrs by MTT assay; conditions: DU-145, 48 h; in short: as §1
[15] = Anticancer activity against human BxPC3 cells assessed as inhibition of cell growth after 24 hrs by MTT assay; conditions: BXPC-3, 24 h; in short: as §1
[16] = Anticancer activity against human 1205 Lu cells assessed as inhibition of cell growth after 24 hrs by MTT assay; in short: as §1
[17] = Anticancer activity against human DU145 cells assessed as inhibition of cell growth after 24 hrs by MTT assay; conditions: DU-145, 24 h; in short: as §1
[18] = Anticancer activity against human 1205 Lu cells assessed as inhibition of cell growth after 72 hrs by MTT assay; in short: as §1
HT-29 [19] = experiment: Anticancer activity against human HT-29 cells assessed as inhibition of cell growth after 72 hrs by MTT assay; conditions: HT-29, 72 h; in short: as §1
HT-29 [20] = experiment: Anticancer activity against human HT-29 cells assessed as inhibition of cell growth after 24 hrs by MTT assay; conditions: HT-29, 24 h; in short: as §1
RKO [21] = experiment: Anticancer activity against human RKO cells assessed as inhibition of cell growth after 24 hrs by MTT assay; in short: as §1
RKO [22] = experiment: Anticancer activity against human RKO cells assessed as inhibition of cell growth after 48 hrs by MTT assay; in short: as §1
HT-29 [23] = experiment: Anticancer activity against human HT-29 cells assessed as inhibition of cell growth after 48 hrs by MTT assay; conditions: HT-29, 48 h; in short: as §1
RKO [24] = experiment: Anticancer activity against human RKO cells assessed as inhibition of cell growth after 72 hrs by MTT assay; in short: as §1

SMILES | IC50 (A549 [1]) [µM] | IC50 [2] [µM] | IC50 [3] [µM] | IC50 [4] [µM] | IC50 [5] [µM] | IC50 [6] [µM] | IC50 (A549 [7]) [µM] | IC50 [8] [µM] | IC50 [9] [µM] | IC50 [10] [µM] | IC50 [11] [µM] | IC50 [12] [µM] | IC50 (A549 [13]) [µM] | IC50 [14] [µM] | IC50 [15] [µM] | IC50 [16] [µM] | IC50 [17] [µM] | IC50 [18] [µM] | also measured
N=C(N)SCc1cc2c(cc1Br)OCO2 | > 50 | > 50 | 34.3 | > 50 | 34.8 | > 50 | > 50 | 40.5 | > 50 | > 50 | 22.1 | 44.3 | > 50 | > 50 | > 50 | > 50 | > 50 | > 50 | –
N=C(N)[Se]Cc1ccc(-n2cccc2)cc1 | 25.3 | 14.7 | > 50 | > 50 | > 50 | > 50 | 16.3 | > 50 | > 50 | > 50 | > 50 | 8.3 | 12.8 | > 50 | > 50 | > 50 | > 50 | > 50 | –
N=C(N)SCc1nc2ccccc2nc1CSC(=N)N | > 50 | > 50 | > 50 | > 50 | > 50 | > 50 | > 50 | > 50 | > 50 | > 50 | > 50 | > 50 | > 50 | > 50 | > 50 | > 50 | > 50 | > 50 | –
COc1cc2oc(=O)cc(C[Se]C(=N)N)c2cc1OC | 15.7 | > 50 | 10 | 4.4 | 8.9 | 6.8 | 5.2 | 19.4 | 20.6 | 26.7 | 6.6 | 6.6 | 4.5 | 8.4 | > 50 | 21 | 11.4 | 1.9 | –
O=c1[nH]cc(F)c(=O)[nH]1 [FLUOROURACIL] | – | – | – | – | > 50 | – | – | – | – | > 50 | 27.8 | – | – | – | – | – | – | – | IC50 (HT-29 [19]): 6.3 µM; IC50 (HT-29 [20]): > 50 µM; IC50 (RKO [21]): > 50 µM; IC50 (RKO [22]): 41.1 µM; IC50 (HT-29 [23]): 25 µM; IC50 (RKO [24]): 6.8 µM
N=C(N)SCc1ccc2c(c1)C(=O)c1ccccc1C2=O | 9.7 | 9 | 6.8 | 8.5 | 10.7 | 31.2 | 8.7 | 7.4 | 7.6 | 20.2 | 10.3 | 7.9 | 7.6 | 22.9 | 4.1 | 9.4 | 29.8 | 6.3 | IC50 (HT-29 [19]): 7.4 µM; IC50 (HT-29 [20]): 17 µM; IC50 (RKO [21]): 28.9 µM; IC50 (RKO [22]): 20.4 µM; IC50 (HT-29 [23]): 8.1 µM; IC50 (RKO [24]): 21 µM
N=C(N)[Se]Cc1ccc2c(c1)C(=O)c1ccccc1C2=O | 8.9 | > 50 | 31.4 | 14.5 | 12.6 | 8.2 | 2.2 | > 50 | > 50 | > 50 | 5.9 | > 50 | 1.9 | 6.2 | > 50 | 17.4 | 21.4 | 11.3 | –
N=C(N)SCc1ccc(-n2cccc2)cc1 | > 50 | > 50 | 40.6 | > 50 | > 50 | 31.7 | > 50 | > 50 | > 50 | > 50 | 31.5 | 24.6 | > 50 | > 50 | > 50 | > 50 | > 50 | > 50 | –
N=C(N)SCN1C(=O)c2ccccc2C1=O | > 50 | > 50 | > 50 | > 50 | > 50 | > 50 | > 50 | > 50 | > 50 | > 50 | > 50 | > 50 | > 50 | > 50 | > 50 | > 50 | > 50 | > 50 | –
N=C(N)SCc1ccc([N+](=O)[O-])o1 | > 50 | > 50 | > 50 | > 50 | 30.8 | > 50 | > 50 | > 50 | > 50 | > 50 | 7 | > 50 | > 50 | > 50 | > 50 | > 50 | > 50 | > 50 | –
N=C(N)[Se]Cc1ccc([N+](=O)[O-])o1 | 22.9 | 39.4 | 13.6 | 15.7 | 3.7 | 15.6 | 10.2 | 15.6 | > 50 | 14.6 | 3.8 | 15.6 | 9 | > 50 | 42.9 | 19.1 | > 50 | 13 | –
N=C(N)[Se]CN1C(=O)c2ccccc2C1=O | 11.2 | 19.1 | 12.6 | 13.2 | 17.9 | 6.9 | 7.8 | 15.3 | 23.5 | 29.2 | 15.6 | 18.8 | 5.5 | 14 | 19.8 | 19 | 18.8 | 9.3 | –
